This note sets out measurements from ChEMBL document CHEMBL1123883, “Structure-activity relationships in the 2-arylcarbapenem series: synthesis of 1-methyl-2-arylcarbapenems” (1987).

Experiment [1] has as its target T1, Dipeptidase 1 (Homo sapiens) (UniProt P16444).
T1 sequence (whole entry): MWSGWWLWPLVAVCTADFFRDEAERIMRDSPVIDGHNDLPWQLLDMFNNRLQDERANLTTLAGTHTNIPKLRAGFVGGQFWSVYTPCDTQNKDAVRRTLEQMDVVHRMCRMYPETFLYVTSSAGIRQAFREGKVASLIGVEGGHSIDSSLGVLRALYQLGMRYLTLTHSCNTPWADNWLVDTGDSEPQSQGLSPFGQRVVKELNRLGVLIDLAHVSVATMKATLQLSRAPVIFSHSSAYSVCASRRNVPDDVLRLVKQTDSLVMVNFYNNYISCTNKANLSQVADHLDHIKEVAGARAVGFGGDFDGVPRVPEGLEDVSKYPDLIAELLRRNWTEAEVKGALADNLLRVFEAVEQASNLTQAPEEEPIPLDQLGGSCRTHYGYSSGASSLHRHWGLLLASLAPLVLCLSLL
Description: Susceptibility to mammalian dehydropeptidase DHP-1 relative to thienamycin.

For another experiment, the system named is Enterococcus. Put plainly: Antibiotic activity was determined against Enterococcus (3). It counts as functional. The essentials: (§1)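 Inhibitory concentrations against the strains of each species were expressed as a ratio to the inhibitory concentration of thienamycin, the reference carbapenem, in the same strains.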
For another experiment, the system named is Escherichia coli. Description: Antibiotic activity was determined against Escherichia coli(5). It counts as functional. The method in brief: as §1
In a further experiment the test system is Enterobacter. Description: Antibiotic activity was determined against Enterobacter species (6). It counts as functional. The method in brief:
as §1

The next experiment has as its system Klebsiella sp. Put plainly: Antibiotic activity was determined against Klebsiella species (5). It counts as functional. The essentials:
as §1

The next experiment relates to Proteus. Put plainly: Antibiotic activity was determined against Proteus species (5). It counts as functional, Proteus sp. The method in brief:
as §1

The test system of the next experiment is Pseudomonas aeruginosa. Put plainly: Antibiotic activity was determined against Pseudomonas aeruginosa (5). It counts as functional. The method in brief: as §1
The next experiment deals with Serratia. Description: Antibiotic activity was determined against Serratia species (2). It counts as functional. The essentials:
as §1

The test system of the next experiment is Staphylococcus aureus. Put plainly: Antibiotic activity was determined against Staphylococcus aureus (5). It counts as functional. The essentials:
as §1

≈ marks a conversion by molar mass, not a printed value.

In general, MIC refers to the smallest concentration in the dilution series that meets the test's criterion for growth inhibition. Molecule `C[C@@H](O)[C@H]1C(=O)N2C(C(=O)O)=C(SCCN)C[C@H]12` [THIENAMYCIN] yielded a Relative susceptibility in [1] of 1. For the same molecule, the MIC in the experiment on Enterococcus is 5 µg/mL (≈ 18.4 µM); against Escherichia coli, 0.3 µg/mL (≈ 1.1 µM); in the experiment on Enterobacter, 1.4 µg/mL (≈ 5.14 µM); against Klebsiella sp. it was 1.3 µg/mL (≈ 4.77 µM); in the experiment with Proteus it was 7.5 µg/mL (≈ 27.5 µM); in the experiment on Pseudomonas aeruginosa, 5.8 µg/mL (≈ 21.3 µM). The MIC is 2.5 µg/mL (≈ 9.18 µM) with Serratia and 0.04 µg/mL (≈ 0.147 µM) in the experiment with Staphylococcus aureus.
`C[C@@H](O)[C@H]1C(=O)N2C(C(=O)O)=C(c3ccc(CN)nc3)C[C@H]12` showed a Relative susceptibility in experiment [1] of 0.1. Also, the MIC in the experiment with Enterococcus was determined as 8 µg/mL (≈ 26.4 µM); against Escherichia coli, 3 µg/mL (≈ 9.89 µM); against Enterobacter, 5.7 µg/mL (≈ 18.8 µM); in the experiment with Klebsiella sp., 3 µg/mL (≈ 9.89 µM); in the experiment on Proteus, 3.2 µg/mL (≈ 10.5 µM); against Pseudomonas aeruginosa, 0.2 µg/mL (≈ 0.659 µM). Moreover, the MIC with Serratia stood at 5.3 µg/mL (≈ 17.5 µM); in the experiment on Staphylococcus aureus, 1.9 µg/mL (≈ 6.26 µM).
The molecule `C[C@@H](O)[C@H]1C(=O)N2C(C(=O)[O-])=C(c3ccc(O)cc3)C[C@H]12.[K+]` returned a Relative susceptibility in experiment [1] of 0.2. Besides, the MIC with Enterococcus was 7.5 µg/mL; with Escherichia coli, 2.8 µg/mL; with Enterobacter, 1.7 µg/mL; with Klebsiella sp., 0.7 µg/mL; in the experiment with Proteus, 8 µg/mL; in the experiment on Pseudomonas aeruginosa, 0.06 µg/mL. Also, the values for the MIC against Serratia and against Staphylococcus aureus were 2.3 µg/mL and 0.4 µg/mL, respectively.
`O=C(O)C1=C(c2ccccc2)CC2CC(=O)N12` (stereo not given): in [1], the Relative susceptibility came to 0.35. For the same molecule, the MIC was 1 µg/mL (≈ 4.36 µM) against Enterococcus; 0.1 µg/mL (≈ 0.436 µM) in the experiment on Escherichia coli; 0.2 µg/mL (≈ 0.872 µM) in the experiment with Enterobacter; 0.04 µg/mL (≈ 0.174 µM) against Klebsiella sp.; 0.03 µg/mL (≈ 0.131 µM) in the experiment on Proteus; 0.03 µg/mL (≈ 0.131 µM) in the experiment on Pseudomonas aeruginosa. Moreover, the figures for the MIC in the experiment on Serratia and in the experiment on Staphylococcus aureus were 0.01 µg/mL (≈ 0.0436 µM) and 0.02 µg/mL (≈ 0.0872 µM), respectively.
In turn, `C[C@@H](O)[C@H]1C(=O)N2C(C(=O)[O-])=C(c3ccc(CO)cc3)[C@H](C)[C@H]12.[K+]` displayed a Relative susceptibility in [1] of 0.22. Besides, the MIC against Enterococcus is 1.4 µg/mL; in the experiment on Escherichia coli, 0.9 µg/mL; in the experiment with Enterobacter it was 1.1 µg/mL; against Klebsiella sp., 0.7 µg/mL; in the experiment with Proteus it was 5.3 µg/mL; against Pseudomonas aeruginosa, 0.02 µg/mL. Further, the MIC was 1.2 µg/mL against Serratia and 0.2 µg/mL with Staphylococcus aureus.
Regarding `C[C@@H](O)[C@H]1C(=O)N2C(C(=O)[O-])=C(c3ccccc3)C[C@H]12.[K+]`, the Relative susceptibility in [1] is 0.2. In addition, the MIC in the experiment on Enterococcus is 5.7 µg/mL; in the experiment with Escherichia coli, 2.5 µg/mL; against Enterobacter it was 4.6 µg/mL; in the experiment with Klebsiella sp., 1.4 µg/mL; against Proteus, 10 µg/mL; against Pseudomonas aeruginosa, 0.03 µg/mL. Moreover, the MIC with Serratia was determined as 10 µg/mL; against Staphylococcus aureus, 0.5 µg/mL.
In turn, `O=C(O)C1=C(c2cccnc2)CC2CC(=O)N12` (stereo not given) had a Relative susceptibility in experiment [1] of 0.3. Besides, the MIC against Enterococcus was determined as 0.15 µg/mL (≈ 0.652 µM); against Escherichia coli, 0.01 µg/mL (≈ 0.0434 µM); in the experiment on Enterobacter it was 0.02 µg/mL (≈ 0.0869 µM); against Klebsiella sp. it was 0.02 µg/mL (≈ 0.0869 µM); against Proteus, 0.03 µg/mL (≈ 0.13 µM); in the experiment on Pseudomonas aeruginosa, 0.1 µg/mL (≈ 0.434 µM). Moreover, the MIC against Serratia was found to be 0.01 µg/mL (≈ 0.0434 µM); with Staphylococcus aureus it was 0.002 µg/mL (≈ 0.00869 µM).
Regarding `C[C@@H](O)[C@H]1C(=O)N2C(C(=O)[O-])=C(c3cccnc3)C[C@H]12.[K+]`, the Relative susceptibility in experiment [1] amounted to 0.4. Besides, the MIC in the experiment with Enterococcus came to 6 µg/mL; in the experiment on Escherichia coli it was 9 µg/mL; with Enterobacter, 20 µg/mL; against Klebsiella sp., 7 µg/mL; with Proteus, 17 µg/mL; with Pseudomonas aeruginosa it was 0.05 µg/mL. Besides, the values for the minimum inhibitory concentration (MIC) in the experiment with Serratia and in the experiment on Staphylococcus aureus were 28 µg/mL and 1.5 µg/mL, respectively.
Take `C[C@@H](O)[C@H]1C(=O)N2C(C(=O)[O-])=C(c3cccnc3)[C@H](C)[C@H]12.[K+]`: the Relative susceptibility in [1] is 0.7. In addition, the MIC with Enterococcus came to 2.5 µg/mL; in the experiment with Escherichia coli it was 12 µg/mL; with Enterobacter it was 13 µg/mL; in the experiment with Klebsiella sp. it was 7 µg/mL; with Proteus, 7 µg/mL; in the experiment with Pseudomonas aeruginosa it was 0.05 µg/mL. Also, the MIC in the experiment on Serratia was 13 µg/mL; against Staphylococcus aureus, 1 µg/mL.
Molecule `C[C@@H](O)[C@H]1C(=O)N2C(C(=O)O)=C(c3ccc(CN)cc3)[C@H](C)[C@H]12` came in with a Relative susceptibility in [1] of 0.07. In addition, the MIC turned out to be 3 µg/mL (≈ 9.48 µM) against Enterococcus; 1.6 µg/mL (≈ 5.06 µM) in the experiment with Escherichia coli; 2.5 µg/mL (≈ 7.9 µM) with Enterobacter; 1.7 µg/mL (≈ 5.37 µM) against Klebsiella sp.; 2 µg/mL (≈ 6.32 µM) against Proteus; 0.13 µg/mL (≈ 0.411 µM) against Pseudomonas aeruginosa. Besides, the MIC against Serratia came to 6.5 µg/mL (≈ 20.5 µM); in the experiment with Staphylococcus aureus, 0.4 µg/mL (≈ 1.26 µM).
Consider `C[C@@H]1C(c2cccnc2)=C(C(=O)[O-])N2C(=O)[C@H]([C@@H](C)O)[C@@H]12.[K+]`, for which the Relative susceptibility in experiment [1] is 0.1. For the same molecule, the MIC in the experiment on Enterococcus worked out at 0.15 µg/mL; in the experiment with Escherichia coli, 3.5 µg/mL; against Enterobacter, 5 µg/mL; against Klebsiella sp., 2.5 µg/mL; in the experiment on Proteus, 2.5 µg/mL; in the experiment with Pseudomonas aeruginosa it was 0.03 µg/mL. Moreover, the MIC in the experiment with Serratia turned out to be 22 µg/mL; in the experiment on Staphylococcus aureus, 0.15 µg/mL.
In experiment [1], `C[C@@H](O)[C@H]1C(=O)N2C(C(=O)[O-])=C(c3ccc(CO)cc3)C[C@H]12.[K+]` gave a Relative susceptibility of 0.28. The MIC amounted to 5 µg/mL against Enterococcus; 2 µg/mL against Escherichia coli; 4 µg/mL against Enterobacter; 2.3 µg/mL in the experiment with Klebsiella sp.; 15 µg/mL against Proteus; 0.02 µg/mL in the experiment with Pseudomonas aeruginosa. For the same molecule, the MIC in the experiment on Serratia came out at 7 µg/mL; against Staphylococcus aureus, 1 µg/mL.
In [1], `C[C@@H](O)[C@H]1C(=O)N2C(C(=O)O)=C(c3ccc(CN)nc3)[C@H](C)[C@H]12` showed a Relative susceptibility of 0.16. Moreover, the MIC in the experiment on Enterococcus was determined as 2.8 µg/mL (≈ 8.82 µM); against Escherichia coli it was 1.5 µg/mL (≈ 4.73 µM); in the experiment on Enterobacter, 3.5 µg/mL (≈ 11 µM); in the experiment on Klebsiella sp. it was 2.8 µg/mL (≈ 8.82 µM); against Proteus, 2.5 µg/mL (≈ 7.88 µM); with Pseudomonas aeruginosa it was 0.08 µg/mL (≈ 0.252 µM). The MIC stood at 3.2 µg/mL (≈ 10.1 µM) in the experiment on Serratia and 0.5 µg/mL (≈ 1.58 µM) against Staphylococcus aureus.
In [1], `C[C@@H](O)[C@H]1C(=O)N2C(C(=O)[O-])=C(c3ccccc3)[C@H](C)[C@H]12.[K+]` came in with a Relative susceptibility of 0.25. The MIC came to 2 µg/mL in the experiment on Enterococcus; 0.5 µg/mL against Escherichia coli; 0.3 µg/mL against Enterobacter; 0.3 µg/mL in the experiment with Klebsiella sp.; 3.5 µg/mL against Proteus; 0.02 µg/mL in the experiment on Pseudomonas aeruginosa. In addition, the figures for the MIC with Serratia and against Staphylococcus aureus were 1 µg/mL and 0.2 µg/mL, respectively.
As for `CC(O)[C@H]1C(=O)N2C(C(=O)O)=C(c3ccc(CN)cc3)C[C@H]12` (stereo not given in full), the MIC against Enterococcus was 9.2 µg/mL (≈ 30.4 µM); against Escherichia coli, 3.5 µg/mL (≈ 11.6 µM); with Enterobacter, 11 µg/mL (≈ 36.4 µM); against Klebsiella sp., 3.2 µg/mL (≈ 10.6 µM); with Proteus, 6.5 µg/mL (≈ 21.5 µM); with Pseudomonas aeruginosa it was 0.3 µg/mL (≈ 0.992 µM). Moreover, the MIC against Serratia amounted to 5.3 µg/mL (≈ 17.5 µM); against Staphylococcus aureus it was 1.5 µg/mL (≈ 4.96 µM).
In turn, `C[C@H](O)[C@H]1C(=O)N2C(C(=O)O)=C(c3ccc(CN)cc3)C[C@H]12` came in with a Relative susceptibility in experiment [1] of 0.02.
